Legend:
[1] = molecular target: Serine/threonine-protein kinase Nek11 (Homo sapiens) (UniProt Q8NG66); test: Binding affinity to wild-type human partial length NEK11 (M1 to E313 residues) expressed in mammalian expression system assessed as residual binding level at 1 uM by Kinomescan method relative to control
[2] = molecular target: Serine/threonine-protein kinase DCLK3 (Homo sapiens) (UniProt Q9C098); test: Binding affinity to wild-type human partial length DCAMKL3 (E140 to V628 residues) expressed in bacterial expression system assessed as residual binding level at 1 uM by Kinomescan method relative to control
[3] = molecular target: Serine/threonine-protein kinase D1 (Homo sapiens) (UniProt Q15139); test: Binding affinity to wild-type human partial length PRKD1 (G551 to E870 residues) expressed in bacterial expression system assessed as residual binding level at 1 uM by Kinomescan method relative to control
[4] = molecular target: Cyclin-dependent kinase 8 (Homo sapiens) (UniProt P49336); test: Binding affinity to wild-type human partial length CDK8 (M1 to T360 residues) expressed in bacterial expression system assessed as residual binding level at 1 uM by Kinomescan method relative to control
[5] = molecular target: Macrophage colony-stimulating factor 1 receptor (Homo sapiens) (UniProt P07333); test: Binding affinity to wild-type human partial length CSF1R (I564 to S939 residues) expressed in bacterial expression system assessed as residual binding level at 1 uM by Kinomescan method relative to control
[6] = molecular target: Ribosomal protein S6 kinase alpha-1 (Homo sapiens) (UniProt Q15418); test: Binding affinity to wild-type human partial length C-terminal RSK1 kinase domain 2 (P360 to L681 residues) expressed in bacterial expression system assessed as residual binding level at 1 uM by Kinomescan method relative to control
[7] = molecular target: Dual specificity protein kinase CLK1 (Homo sapiens) (UniProt P49759); test: Binding affinity to wild-type human full length CLK1 (M1 to I484 residues) expressed in bacterial expression system assessed as residual binding level at 1 uM by Kinomescan method relative to control
[8] = molecular target: Cyclin-dependent kinase 11B (Homo sapiens) (UniProt P21127); test: Binding affinity to wild-type human partial length CDC2L1 (P353 to G692 residues) expressed in bacterial expression system assessed as residual binding level at 1 uM by Kinomescan method relative to control
[9] = molecular target: Protein kinase C epsilon type (Homo sapiens) (UniProt Q02156); test: Binding affinity to wild-type human partial length PRKCE (A378 to P737 residues) expressed in mammalian expression system assessed as residual binding level at 1 uM by Kinomescan method relative to control
[10] = molecular target: Tyrosine-protein kinase Blk (Homo sapiens, UniProt P51451); test: Inhibition of recombinant full length His-tagged human Blk cytoplasmic domain expressed in Baculovirus expression system by Z-LYTE assay
[11] = molecular target: ALK tyrosine kinase receptor (Homo sapiens, UniProt Q9UM73); test: Binding affinity to wild-type human partial length ALK (I1088 to E1409 residues) expressed in mammalian expression system assessed as residual binding level at 1 uM by Kinomescan method relative to control
[12] = molecular target: Serine/threonine-protein kinase 17B (Homo sapiens) (UniProt O94768); test: Binding affinity to wild-type human full length DRAK2 (M1 to C372 residues) expressed in bacterial expression system assessed as residual binding level at 1 uM by Kinomescan method relative to control
[13] = molecular target: Mitogen-activated protein kinase kinase kinase 13 (Homo sapiens) (UniProt O43283); test: Binding affinity to wild-type human full length LZK (M1 to W966 residues) expressed in mammalian expression system assessed as residual binding level at 1 uM by Kinomescan method relative to control
Outline: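 Single-point kinome-wide KINOMEscan binding panel, test compound at 1 μM, run by the provider's standard protocol.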

[14] = molecular target: Ribosomal protein S6 kinase alpha-2 (Homo sapiens) (UniProt Q15349); test: Binding affinity to wild-type human partial length C-terminal RSK3 kinase domain 2 (V403 to K700 residues) expressed in bacterial expression system assessed as residual binding level at 1 uM by Kinomescan method relative to control
[15] = system: Proto-oncogene tyrosine-protein kinase receptor Ret (Homo sapiens), P07949 [V804M]; test: Binding affinity to human partial length RET V804M mutant (E713 to D1014 residues) expressed in bacterial expression system assessed as residual binding level at 1 uM by Kinomescan method relative to control
Outline: (§1)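 Kinome-wide selectivity panel run by the KINOMEscan method, with the test compound at a single concentration of 1 μM. Wild-type and mutant kinases were profiled in the same screen.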

[16] = molecular target: Ephrin type-A receptor 4 (Homo sapiens) (UniProt P54764); test: Binding affinity to wild-type human partial length EPHA4 (T601 to R897 residues) expressed in bacterial expression system assessed as residual binding level at 1 uM by Kinomescan method relative to control
[17] = system: Phosphatidylinositol 4,5-bisphosphate 3-kinase catalytic subunit alpha isoform (Homo sapiens), P42336 [E542K]; test: Binding affinity to human partial length PIK3CA E542K mutant (R108 to N1068 residues) expressed in mammalian expression system assessed as residual binding level at 1 uM by Kinomescan method relative to control
[18] = molecular target: Serine/threonine-protein kinase Nek9 (Homo sapiens) (UniProt Q8TD19); test: Binding affinity to wild-type human partial length NEK9 (P32 to R328 residues) expressed in bacterial expression system assessed as residual binding level at 1 uM by Kinomescan method relative to control
[19] = molecular target: Serine/threonine-protein kinase MRCK alpha (Homo sapiens) (UniProt Q5VT25); test: Binding affinity to wild-type human partial length MRCKA (L57 to V418 residues) expressed in bacterial expression system assessed as residual binding level at 1 uM by Kinomescan method relative to control
[20] = system: Tyrosine-protein kinase ABL1 (Homo sapiens), P00519 [F317L]; test: Binding affinity to human phosphorylated ABL1 F317L mutant (S229 to K512 residues) expressed in mammalian expression system assessed as residual binding level at 1 uM by Kinomescan method relative to control; outline: as §1
[21] = molecular target: Ephrin type-A receptor 6 (Homo sapiens) (UniProt Q9UF33); test: Binding affinity to wild-type human partial length EPHA6 (Y700 to E1046 residues) expressed in bacterial expression system assessed as residual binding level at 1 uM by Kinomescan method relative to control
[22] = molecular target: Atypical kinase COQ8B, mitochondrial (Homo sapiens) (UniProt Q96D53); test: Binding affinity to wild-type human full length ADCK4 (M1 to S544 residues) expressed in bacterial expression system assessed as residual binding level at 1 uM by Kinomescan method relative to control
[23] = molecular target: CYP3A4 (Homo sapiens, UniProt P08684); test: Residual activity of CYP3A4 in human liver microsomes at 10 uM using midazolam 1-hydroxylase as substrate preincubated for 5 mins followed by NADPH addition measured after 15 mins by LC/MS/MS analysis relative to control; conditions: probe midazolam (1-hydroxylation)

ALK tyrosine kinase receptor, sequence (Q9UM73 19-1620 limits assumed): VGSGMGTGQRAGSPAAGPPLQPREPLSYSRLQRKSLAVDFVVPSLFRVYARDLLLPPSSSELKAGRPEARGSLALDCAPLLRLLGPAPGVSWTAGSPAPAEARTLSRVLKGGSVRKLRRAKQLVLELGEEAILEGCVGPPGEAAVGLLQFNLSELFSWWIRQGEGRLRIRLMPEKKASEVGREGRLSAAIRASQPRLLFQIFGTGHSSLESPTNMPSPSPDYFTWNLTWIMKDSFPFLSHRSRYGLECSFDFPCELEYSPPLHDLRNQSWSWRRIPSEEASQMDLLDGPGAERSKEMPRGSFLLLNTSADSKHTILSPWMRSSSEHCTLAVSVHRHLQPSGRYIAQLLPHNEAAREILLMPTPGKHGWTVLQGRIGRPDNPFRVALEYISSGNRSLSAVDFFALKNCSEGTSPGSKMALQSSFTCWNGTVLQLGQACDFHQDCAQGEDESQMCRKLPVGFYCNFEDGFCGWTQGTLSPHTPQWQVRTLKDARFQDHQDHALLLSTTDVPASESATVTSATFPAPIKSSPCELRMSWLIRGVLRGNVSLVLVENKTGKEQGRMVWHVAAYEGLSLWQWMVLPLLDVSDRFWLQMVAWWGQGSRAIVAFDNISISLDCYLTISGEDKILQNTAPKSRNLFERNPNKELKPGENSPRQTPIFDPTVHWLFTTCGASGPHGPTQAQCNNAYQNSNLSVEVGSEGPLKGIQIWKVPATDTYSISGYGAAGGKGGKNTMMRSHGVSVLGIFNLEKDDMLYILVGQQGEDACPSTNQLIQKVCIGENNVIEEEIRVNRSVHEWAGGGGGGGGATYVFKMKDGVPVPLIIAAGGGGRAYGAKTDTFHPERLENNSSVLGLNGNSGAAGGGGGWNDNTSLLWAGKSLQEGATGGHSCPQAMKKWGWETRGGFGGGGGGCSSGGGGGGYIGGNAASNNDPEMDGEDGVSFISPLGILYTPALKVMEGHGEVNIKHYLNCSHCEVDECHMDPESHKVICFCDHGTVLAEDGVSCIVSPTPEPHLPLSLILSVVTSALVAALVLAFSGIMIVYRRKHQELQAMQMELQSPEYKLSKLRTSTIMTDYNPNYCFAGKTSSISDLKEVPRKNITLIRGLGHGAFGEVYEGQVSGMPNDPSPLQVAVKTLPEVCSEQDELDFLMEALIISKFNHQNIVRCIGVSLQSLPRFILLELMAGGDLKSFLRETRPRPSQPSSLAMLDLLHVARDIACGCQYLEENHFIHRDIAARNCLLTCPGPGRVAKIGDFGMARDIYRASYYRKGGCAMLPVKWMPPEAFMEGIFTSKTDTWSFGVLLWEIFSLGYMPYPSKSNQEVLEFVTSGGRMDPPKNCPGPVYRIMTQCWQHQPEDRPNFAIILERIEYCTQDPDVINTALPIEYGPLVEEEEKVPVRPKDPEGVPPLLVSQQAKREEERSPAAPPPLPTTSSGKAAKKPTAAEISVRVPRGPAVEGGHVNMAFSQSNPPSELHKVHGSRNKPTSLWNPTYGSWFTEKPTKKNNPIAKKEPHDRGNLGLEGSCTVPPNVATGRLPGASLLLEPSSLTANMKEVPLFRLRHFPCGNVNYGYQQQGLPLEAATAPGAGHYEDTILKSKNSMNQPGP
Serine/threonine-protein kinase Nek11 (Homo sapiens), sequence (Q8NG66 whole entry, the tested form may be a part): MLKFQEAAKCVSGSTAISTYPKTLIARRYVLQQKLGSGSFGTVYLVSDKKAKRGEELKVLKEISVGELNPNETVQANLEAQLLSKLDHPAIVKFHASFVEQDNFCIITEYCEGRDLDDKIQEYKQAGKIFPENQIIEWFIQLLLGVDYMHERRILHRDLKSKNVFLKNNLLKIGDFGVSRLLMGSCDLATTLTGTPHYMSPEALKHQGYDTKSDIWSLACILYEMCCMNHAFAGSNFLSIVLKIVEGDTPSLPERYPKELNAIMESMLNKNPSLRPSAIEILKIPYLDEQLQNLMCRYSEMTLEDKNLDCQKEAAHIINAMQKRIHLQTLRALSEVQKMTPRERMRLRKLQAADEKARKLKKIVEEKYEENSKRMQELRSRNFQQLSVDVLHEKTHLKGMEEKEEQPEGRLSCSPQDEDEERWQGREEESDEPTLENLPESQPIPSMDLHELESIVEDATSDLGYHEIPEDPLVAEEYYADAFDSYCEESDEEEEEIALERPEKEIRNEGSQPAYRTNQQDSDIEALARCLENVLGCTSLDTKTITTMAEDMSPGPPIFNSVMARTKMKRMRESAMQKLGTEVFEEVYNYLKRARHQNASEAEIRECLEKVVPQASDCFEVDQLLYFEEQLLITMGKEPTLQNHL
Macrophage colony-stimulating factor 1 receptor (Homo sapiens), sequence (P07333 whole entry, the tested form may be a part): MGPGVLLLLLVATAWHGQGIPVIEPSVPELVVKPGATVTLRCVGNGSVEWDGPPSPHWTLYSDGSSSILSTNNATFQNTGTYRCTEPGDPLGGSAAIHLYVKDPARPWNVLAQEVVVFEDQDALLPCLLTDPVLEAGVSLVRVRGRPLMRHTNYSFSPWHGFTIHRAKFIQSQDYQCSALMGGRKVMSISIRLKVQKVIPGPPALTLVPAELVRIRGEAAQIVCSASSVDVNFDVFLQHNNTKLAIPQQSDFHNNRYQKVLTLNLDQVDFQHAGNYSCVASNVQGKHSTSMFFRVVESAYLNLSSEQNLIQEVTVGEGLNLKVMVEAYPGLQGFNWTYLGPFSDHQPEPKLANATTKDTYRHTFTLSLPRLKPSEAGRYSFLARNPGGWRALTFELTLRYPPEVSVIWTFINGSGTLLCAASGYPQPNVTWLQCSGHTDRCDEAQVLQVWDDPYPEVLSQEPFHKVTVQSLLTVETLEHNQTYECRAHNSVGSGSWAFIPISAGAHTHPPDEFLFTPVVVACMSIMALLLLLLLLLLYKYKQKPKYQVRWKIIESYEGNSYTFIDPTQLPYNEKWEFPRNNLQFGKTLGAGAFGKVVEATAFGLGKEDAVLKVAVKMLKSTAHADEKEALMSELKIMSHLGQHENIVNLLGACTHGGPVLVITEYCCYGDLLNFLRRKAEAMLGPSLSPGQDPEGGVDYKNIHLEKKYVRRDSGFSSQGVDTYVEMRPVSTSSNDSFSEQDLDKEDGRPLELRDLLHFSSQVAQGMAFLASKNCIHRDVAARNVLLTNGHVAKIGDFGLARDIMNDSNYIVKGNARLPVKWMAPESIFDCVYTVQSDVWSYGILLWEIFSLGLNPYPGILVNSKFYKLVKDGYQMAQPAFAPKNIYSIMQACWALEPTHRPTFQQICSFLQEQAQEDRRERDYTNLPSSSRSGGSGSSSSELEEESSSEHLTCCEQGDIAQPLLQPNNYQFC
Protein kinase C epsilon type (Homo sapiens), sequence (Q02156 whole entry, the tested form may be a part): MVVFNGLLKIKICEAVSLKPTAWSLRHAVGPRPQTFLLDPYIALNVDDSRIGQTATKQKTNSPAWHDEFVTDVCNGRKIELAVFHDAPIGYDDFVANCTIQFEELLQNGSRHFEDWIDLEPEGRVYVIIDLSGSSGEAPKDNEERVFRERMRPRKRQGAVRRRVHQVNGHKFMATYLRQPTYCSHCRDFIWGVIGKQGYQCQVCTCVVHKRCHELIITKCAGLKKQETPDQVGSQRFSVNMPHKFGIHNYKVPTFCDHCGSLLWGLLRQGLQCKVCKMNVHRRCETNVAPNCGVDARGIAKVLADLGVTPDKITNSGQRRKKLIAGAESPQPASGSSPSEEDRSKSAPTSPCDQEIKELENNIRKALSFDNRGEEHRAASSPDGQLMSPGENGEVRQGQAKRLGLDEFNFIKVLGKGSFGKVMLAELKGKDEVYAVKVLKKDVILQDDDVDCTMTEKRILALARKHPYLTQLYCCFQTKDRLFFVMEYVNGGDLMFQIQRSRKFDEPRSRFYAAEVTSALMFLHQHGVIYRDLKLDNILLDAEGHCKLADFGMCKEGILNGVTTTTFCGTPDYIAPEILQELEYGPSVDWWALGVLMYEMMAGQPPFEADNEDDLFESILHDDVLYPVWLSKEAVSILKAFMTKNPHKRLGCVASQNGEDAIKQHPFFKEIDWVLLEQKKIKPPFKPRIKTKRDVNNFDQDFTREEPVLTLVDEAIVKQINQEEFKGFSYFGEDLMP
Dual specificity protein kinase CLK1 (Homo sapiens), sequence (P49759 whole entry, looked up, the tested form may be a part): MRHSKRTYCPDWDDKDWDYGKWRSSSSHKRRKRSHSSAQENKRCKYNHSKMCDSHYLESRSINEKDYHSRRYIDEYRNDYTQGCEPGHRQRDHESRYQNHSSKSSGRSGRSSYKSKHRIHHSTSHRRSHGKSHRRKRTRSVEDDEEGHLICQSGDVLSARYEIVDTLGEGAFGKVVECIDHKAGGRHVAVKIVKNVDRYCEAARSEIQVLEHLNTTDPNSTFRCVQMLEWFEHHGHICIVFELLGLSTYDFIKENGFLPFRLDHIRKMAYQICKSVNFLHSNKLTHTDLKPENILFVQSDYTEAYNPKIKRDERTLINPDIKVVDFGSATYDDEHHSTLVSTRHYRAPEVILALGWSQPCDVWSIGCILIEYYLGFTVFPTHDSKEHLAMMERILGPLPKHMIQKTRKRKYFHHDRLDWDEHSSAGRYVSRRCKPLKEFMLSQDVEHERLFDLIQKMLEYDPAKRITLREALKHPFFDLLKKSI
Atypical kinase COQ8B, mitochondrial (Homo sapiens), sequence (Q96D53 whole entry, the tested form may be a part): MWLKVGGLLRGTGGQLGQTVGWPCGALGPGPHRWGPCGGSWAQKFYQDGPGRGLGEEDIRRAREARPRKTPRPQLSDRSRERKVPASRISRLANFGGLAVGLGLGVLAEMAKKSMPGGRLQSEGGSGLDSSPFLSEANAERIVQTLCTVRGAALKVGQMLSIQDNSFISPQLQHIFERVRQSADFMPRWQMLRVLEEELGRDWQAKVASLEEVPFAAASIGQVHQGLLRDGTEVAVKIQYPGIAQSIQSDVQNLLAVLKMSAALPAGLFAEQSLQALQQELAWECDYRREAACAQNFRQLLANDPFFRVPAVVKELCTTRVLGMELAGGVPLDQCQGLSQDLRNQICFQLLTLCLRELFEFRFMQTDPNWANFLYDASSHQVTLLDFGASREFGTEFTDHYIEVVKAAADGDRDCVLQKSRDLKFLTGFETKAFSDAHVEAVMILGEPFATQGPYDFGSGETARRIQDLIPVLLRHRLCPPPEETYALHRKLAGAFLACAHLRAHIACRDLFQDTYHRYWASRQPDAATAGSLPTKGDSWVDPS

C=CC(=O)Nc1cc(Nc2ncc(Cl)c(Nc3ccccc3S(=O)(=O)C(C)C)n2)c(OC)cc1N(C)CCN(C)C gave an Activity [1] of 100%, an Activity [2] of 30% and an Activity [3] of 1.2%. For the same compound, the Activity [4] was 90%, the Activity [5] was 26% and the Activity [6] was 44%. It also gave an Activity [7] of 6.9%, an Activity [8] of 75% and an Activity [9] of 99%. The IC50 [10] was 8 nM, the Activity [11] was 0% and the Activity [12] was 100%. For the same compound, the Activity [13] was 73%, the Activity [14] was 27% and the Activity [15] was 15%. It also gave an Activity [16] of 80%, an Activity [17] of 72% and an Activity [18] of 70%. The Activity [19] was 97%, the Activity [20] was 2.9% and the Activity [21] was 49%. It also gave an Activity [22] of 43% and an Activity at […], 10 µM [23] of 44%.
